In ChEMBL document CHEMBL3525963, “Tissue distribution and elimination of [14C]apixaban in rats” (Drug Metab Dispos, 2011):

Experiments:
Design in all cases: dose 5 mg/kg, dosed compound name [14C]-apixaban, route oral
Settings in all cases: in vivo
[1] = test system: Rattus norvegicus; assay: Biodistribution in male Sprague-Dawley rat kidney cortex at 5 mg/kg, po administered as single dose measured after 0.5 hrs; assay type: ADME, organism-based
[2] = test system: Rattus norvegicus; assay: Biodistribution in female Sprague-Dawley rat bone marrow at 5 mg/kg, po administered as single dose measured after 24 hrs; assay type: ADME, organism-based
Procedure, shortened: (§1)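 Quantitative whole-body autoradiography was run after a single 5 mg/kg (100 μCi/kg) oral gavage to fasted female or pregnant SD rats, one rat per time point. Carcasses were frozen in hexane/dry ice, and 40 µm sagittal sections were dried at −20°C for at least 48 h. Sections were exposed to a phosphor plate alongside [14C]glucose standards (0.001–6.5 µCi/g). Results are µg eq/g, with LLOQ 0.037 µg eq/g.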

[3] = test system: Brain; assay: Biodistribution in female Sprague-Dawley rat brain at 5 mg/kg, po administered as single dose measured after 1 hr; assay type: ADME, organism-based
Procedure, shortened: (§2)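 [14C]Apixaban (1.0 mg/mL, 20 μCi/mL in 0.5% Tween 80 in Labrafil) given as a single oral gavage of 5 mg/kg (100 μCi/kg) to fasted female SD rats, one rat per time point. Carcasses were frozen in hexane/dry ice and cut into 40 µm sagittal sections for QWBA against [14C]glucose standards. Brain radioactivity is reported as µg eq/g, with LLOQ 0.037 µg eq/g.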

[4] = test system: Rattus norvegicus; assay: Biodistribution in female Sprague-Dawley rat brown fat at 5 mg/kg, po administered as single dose measured after 4 hrs; assay type: ADME, organism-based, Brown adipose tissue
Procedure, shortened: (§3)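 [14C]apixaban (20 μCi/mL in dosing solution) in 0.5% Tween 80 in Labrafil given by oral gavage to fasted female rats, 206-213 g, at 100 μCi/kg. One rat per time point was euthanized and snap-frozen. Sagittal 40 µm whole-body sections were read by QWBA phosphor imaging against [14C]glucose standards. Results are in µg eq apixaban/g, with LLOQ 0.037 μg eq/g.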

[5] = test system: Heart; assay: Biodistribution in pregnant Sprague-Dawley rat heart at 5 mg/kg, po administered as single dose measured after 24 hrs; assay type: ADME, organism-based
Procedure, shortened: (§4)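 Fasted pregnant SD rats (n=6, 270-319 g) each received one oral gavage dose of [14C]apixaban, 5 mg/kg (100 μCi/kg), in 0.5% Tween 80/Labrafil. One rat was killed at each of 0.5, 1, 4, 8, 24 and 48 h. Carcasses were frozen in hexane/dry ice, cut into 40 µm sagittal sections, exposed to phosphor plates and quantified against [14C]glucose standards as µg eq/g. LLOQ was 0.037 µg eq/g.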

[6] = test system: Rattus norvegicus; assay: Biodistribution in male Sprague-Dawley rat salivary gland at 5 mg/kg, po administered as single dose measured after 1 hr; assay type: ADME, organism-based
[7] = test system: Rattus norvegicus; assay: Biodistribution in pregnant Sprague-Dawley rat brown fat at 5 mg/kg, po administered as single dose measured after 4 hrs; assay type: ADME, organism-based, Brown adipose tissue
[8] = test system: Heart; assay: Biodistribution in male Sprague-Dawley rat heart at 5 mg/kg, po administered as single dose measured after 72 hrs; assay type: ADME, organism-based
Procedure, shortened: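 Fasted male SD rats (225-252 g) each received one oral gavage dose of [14C]apixaban, 5 mg/kg (100 μCi/kg), in 0.5% Tween 80/Labrafil vehicle. One rat was killed per time point, from 0.5 to 168 h. Frozen carcasses were cut into 40 µm sagittal whole-body sections and read by QWBA phosphor imaging against [14C]glucose calibrants. Results are in µg apixaban eq/g; BLQ <0.037 µg eq/g.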

[9] = test system: Brain; assay: Biodistribution in pregnant Sprague-Dawley rat brain at 5 mg/kg, po administered as single dose measured after 48 hrs; assay type: ADME, organism-based; procedure, shortened: as §4
[10] = test system: Rattus norvegicus; assay: Biodistribution in female Sprague-Dawley rat pituitary gland at 5 mg/kg, po administered as single dose measured after 72 hrs; assay type: ADME, organism-based; procedure, shortened: as §1
[11] = test system: Adrenal gland; assay: Biodistribution in pregnant Sprague-Dawley rat adrenal gland at 5 mg/kg, po administered as single dose measured after 24 hrs; assay type: ADME, organism-based; procedure, shortened: as §4
[12] = test system: Rattus norvegicus; assay: Biodistribution in fetal blood of pregnant Sprague-Dawley rat at 5 mg/kg, po administered as single dose measured after 0.5 hrs; assay type: ADME, organism-based
Procedure, shortened: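 Pregnant rats, 270-319 g and fasted overnight, received [14C]apixaban by oral gavage at 100 μCi/kg in 0.5% Tween 80/Labrafil. One dam per time point was euthanized and frozen in hexane/dry ice. Fetal tissue radioactivity was measured by QWBA on 40 µm sagittal sections calibrated with [14C]glucose standards. Values are in µg eq/g, with LLOQ 0.037 μg eq/g.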

[13] = test system: Rattus norvegicus; assay: Biodistribution in female Sprague-Dawley rat salivary gland at 5 mg/kg, po administered as single dose measured after 1 hr; assay type: ADME, organism-based; procedure, shortened: as §3
[14] = Drug level in lactating Sprague-Dawley rat milk at 5 mg/kg, po administered as single dose after 24 hrs; assay type: ADME, organism-based
[15] = test system: Spleen; assay: Biodistribution in pregnant Sprague-Dawley rat spleen at 5 mg/kg, po administered as single dose measured after 8 hrs; assay type: ADME, organism-based
[16] = test system: Blood; assay: Cmax in pregnant Sprague-Dawley rat blood at 5 mg/kg, po administered as single dose; assay type: ADME, organism-based
Procedure, shortened: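 Fasted male, female or pregnant SD rats received a single oral gavage of 5 mg/kg (100 μCi/kg) in 0.5% Tween 80/Labrafil. One rat was killed per time point, up to 168 h (48 h for pregnant). Blood was collected into K3EDTA. Blood radioactivity came from autoradiogram or LSC data, and Cmax was taken from the concentration-time profile.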

[17] = test system: Lung; assay: Biodistribution in pregnant Sprague-Dawley rat lung at 5 mg/kg, po administered as single dose measured after 24 hrs; assay type: ADME, organism-based
[18] = test system: Brain; assay: Biodistribution in female Sprague-Dawley rat brain at 5 mg/kg, po administered as single dose measured after 4 hrs; assay type: ADME, organism-based; procedure, shortened: as §2
[19] = test system: Muscle tissue; assay: Biodistribution in pregnant Sprague-Dawley rat muscle at 5 mg/kg, po administered as single dose measured after 24 hrs; assay type: ADME, organism-based
Procedure, shortened: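 Pregnant SD rats (270-319 g) were fasted overnight and given one oral gavage of 5 mg/kg (100 μCi/kg) in 0.5% Tween 80 in Labrafil. One rat was euthanized per time point (0.5, 1, 4, 8, 24, 48 h) and the carcass frozen. 40 µm sagittal sections were phosphor-imaged against [14C]glucose standards and results reported as µg eq/g; LLOQ 0.037 µg eq/g.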

[20] = test system: Rattus norvegicus; assay: Biodistribution in female Sprague-Dawley rat pituitary gland at 5 mg/kg, po administered as single dose measured after 0.5 hrs; assay type: ADME, organism-based; procedure, shortened: as §3
[21] = test system: Rattus norvegicus; assay: Biodistribution in male Sprague-Dawley rat brown fat at 5 mg/kg, po administered as single dose measured after 4 hrs; assay type: ADME, organism-based, Brown adipose tissue
Procedure, shortened: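 Fasted male rats, 225-252 g, received [14C]apixaban by single oral gavage at 100 μCi/kg in 0.5% Tween 80/Labrafil. One rat was killed per time point and the carcass frozen. Tissue radioactivity was quantified by QWBA (40 µm sagittal sections, phosphor plate, [14C]glucose calibration) as µg eq apixaban/g, with LLOQ 0.037 μg eq/g.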

[22] = test system: Liver; assay: Biodistribution in female Sprague-Dawley rat liver at 5 mg/kg, po administered as single dose measured after 8 hrs; assay type: ADME, organism-based
Procedure, shortened: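 [¹⁴C]Apixaban given by oral gavage at 5 mg/kg (100 μCi/kg) in 0.5% Tween 80 in Labrafil (1.0 mg/mL dosing solution) to rats fasted overnight through 4 h post-dose. One rat per time point; carcass frozen in hexane/dry ice. Quantitative whole-body autoradiography used 40 µm sagittal sections and a phosphor imaging plate calibrated with [¹⁴C]glucose standards (0.001–6.5 μCi/g). Read-out in µg eq apixaban/g; LLOQ 0.037 μg eq/g.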

With `COc1ccc(-n2nc(C(N)=O)c3c2C(=O)N(c2ccc(N4CCCC[14C]4=O)cc2)CC3)cc1` the Radiolabel recovery [1] was 0.81 ugequiv/g, the Radiolabel recovery [2] was “Not detected assumed BLQ” and the Radiolabel recovery [3] was < 0.037 ugequiv/g. For the same compound, the Radiolabel recovery [4] was 0.61 ugequiv/g, the Radiolabel recovery [5] was “Not detected assumed BLQ” and the Radiolabel recovery [6] was 0.72 ugequiv/g. The Radiolabel recovery [7] was 0.87 ugequiv/g, the Radiolabel recovery [8] was “Not detected assumed BLQ” and the Radiolabel recovery [9] was “Not detected assumed BLQ”. For the same compound, the Radiolabel recovery [10] was “Not detected assumed BLQ”, the Radiolabel recovery [11] was “Not sampled as not visualised in autoradiograph” and the Radiolabel recovery [12] was 0.27 ugequiv/g. It also gave a Radiolabel recovery [13] of 0.55 ugequiv/g, a Radiolabel recovery [14] of 0.31 µg/mL and a Radiolabel recovery [15] of 0.05 ugequiv/g. For the same compound, the Cmax [16] was 1440 ngequiv/g, the Radiolabel recovery [17] was < 0.037 ugequiv/g and the Radiolabel recovery [18] was < 0.037 ugequiv/g. The Radiolabel recovery [19] was “Not detected assumed BLQ”, the Radiolabel recovery [20] was 0.43 ugequiv/g and the Radiolabel recovery [21] was 0.53 ugequiv/g. For the same compound, the Radiolabel recovery [22] was 1.12 ugequiv/g.
